Values after ≈ are worked out from the molar mass of the structure shown. Active and inactive are the calls of the source. No cut-off for these calls is given here. Where a SMILES comes first, the peptide text is derived from it. The star is where a group is joined. Octanoyl = CCCCCCCC(=O)*
What was measured:
Salmonella typhimurium = test: Antibacterial activity against Salmonella typhimurium NCIM 2501 after 18 to 20 hrs by broth dilution assay; type: functional, Salmonella enterica subsp. enterica serovar Typhimurium; details: Salmonella enterica
Summary of the method: (§1)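 Two-fold serial dilutions in Mueller-Hinton broth, run in triplicate. Overnight 37 °C cultures diluted to 10⁶ CFU/mL and added 1:1 to the peptide, then incubated at 37 °C for 18-20 h. Growth was read as absorbance at 492 nm against no-peptide controls. MIC taken as the lowest concentration giving complete inhibition or killing. Reproducible across three independent triplicates.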

Staphylococcus aureus = test: Antibacterial activity against Staphylococcus aureus NCIM 5021 after 18 to 20 hrs by broth dilution assay; type: functional; summary of the method: as §1
[1] = Hemolytic activity in human RBC after 1 hr; type: ADME, cell-based; details: erythrocyte
Summary of the method: (§2)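 Fresh EDTA-collected human RBCs washed four times in Tris-buffered saline (10 mM Tris, 150 mM NaCl, pH 7.2) and used at 4% v/v, mixed 1:1 with two-fold serially diluted peptide (top 100 µg/ml before mixing). Incubated at 37 °C for 1 h and centrifuged; supernatant hemoglobin read at 540 nm. Buffer and 1% Triton-X served as negative and positive controls. Percent hemolysis = (A−A_N)/(A_P−A_N)×100. Run in duplicate.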

Candida albicans [2] = test: Antifungal activity against Candida albicans NCIM 3471 after 48 to 72 hrs; type: functional
Summary of the method: (§3)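 Peptide in water was serially diluted two-fold in potato dextrose broth and mixed 1:1 with yeast suspension at 2×10³ CFU/ml. Incubated at 25 °C for 48-72 h, with growth read as absorbance at 620 nm against a peptide-free culture. MIC was the lowest concentration giving complete growth inhibition. Run in triplicate.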

Nakaseomyces glabratus = test: Antifungal activity against Candida glabrata NCIM 3237 after 48 to 72 hrs; type: functional; summary of the method: as §3
Klebsiella pneumoniae = test: Antibacterial activity against Klebsiella pneumoniae NCIM 2957 after 18 to 20 hrs by broth dilution assay; type: functional; summary of the method: as §1
Saccharomyces cerevisiae = test: Antifungal activity against Saccharomyces cerevisiae NCIM 3454 after 48 to 72 hrs; type: functional; summary of the method: as §3
Pseudomonas aeruginosa = test: Antibacterial activity against Pseudomonas aeruginosa NCIM 5029 after 18 to 20 hrs by broth dilution assay; type: functional; summary of the method: as §1
Cryptococcus neoformans = test: Antifungal activity against Cryptococcus neoformans NCIM 3542 after 48 to 72 hrs; type: functional; summary of the method: as §3
Escherichia coli [3] = test: Antibacterial activity against Escherichia coli NCIM 2065 after 18 to 20 hrs by broth dilution assay; type: functional; summary of the method: as §1
Escherichia coli [4] = test: Antibacterial activity against Escherichia coli K-12 NCIM 2563 after 18 to 20 hrs by broth dilution assay; type: functional; summary of the method: as §1
Candida albicans [5] = test: Antifungal activity against Candida albicans NCIM 3471 assessed as disruption of cell membrane by atomic force microscopic analysis; type: functional, organism-based
Summary of the method: (§4)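 E. coli grown in MHB and C. albicans in potato dextrose broth were pelleted and resuspended in deionized water. Cells incubated with 50 µM peptide at 37 °C for 1 h, dried 30 min at 25 °C on poly-L-lysine glass, and imaged by AFM in intermittent contact mode. Peptide-free cells served as control.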

Escherichia coli [6] = test: Antibacterial activity against Escherichia coli K-12 NCIM 2563 assessed as disruption of cell membrane at 50 uM after 1 hr by atomic force microscopic analysis; type: functional, organism-based; summary of the method: as §4
Escherichia coli [7] = test: Antibacterial activity against Escherichia coli expressing pUC19 plasmid assessed as disruption of cytoplasmic membrane at 20 ug/mL after 1 hr by beta-galactosidase leakage assay; type: functional, organism-based
Summary of the method: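 E. coli TOP10 transformed with pUC19 (lacZ) grown in LB with 100 µg/ml ampicillin at 37 °C to A660 0.6, then washed three times. Peptide stock (200 µg/ml) added 1:10 to cells and incubated at 37 °C for 1 h. After centrifugation, supernatant was mixed with 4-methylumbelliferyl substrate and fluorescence followed for 1 h. Initial velocities used; water blank; triplicates.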

Escherichia coli [8] = test: Antibacterial activity against Escherichia coli K-12 NCIM 2563 at 50 uM after 60 mins by FITC uptake assay; type: functional, organism-based
Summary of the method: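 E. coli grown in MHB to OD 0.6, washed, and suspended at 2×10⁷ cfu/ml in 10 mM sodium phosphate pH 7.4. Cells incubated with 50 µM peptide at 37 °C for 60 min, then immobilized on poly-L-lysine slides for 50 min at 30 °C. FITC (10 µg/ml) added, slides washed, and cells examined by fluorescence microscopy. Solvent-treated control.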

[9] = Hemolytic activity in human RBC at 100 ug/ml after 1 hr; type: ADME, cell-based; details: erythrocyte; summary of the method: as §2

SMILES	MIC (Salmonella typhimurium) [µg/mL]	MIC (Staphylococcus aureus) [µg/mL]	MIC (Candida albicans [2]) [µg/mL]	MIC (Nakaseomyces glabratus) [µg/mL]	MIC (Klebsiella pneumoniae) [µg/mL]	MIC (Saccharomyces cerevisiae) [µg/mL]	MIC (Pseudomonas aeruginosa) [µg/mL]	MIC (Cryptococcus neoformans) [µg/mL]	MIC (Escherichia coli [3]) [µg/mL]	MIC (Escherichia coli [4]) [µg/mL]	HD10 [1] [µg/mL]	Activity (Candida albicans [5])	Activity (Escherichia coli [6])	Activity (Escherichia coli [7])	Activity (Escherichia coli [8])	Activity [9]
CCCCCCCC(=O)N[C@@H](C)/C=C/C(=O)N[C@@H](CCCNC(=N)N)C(=O)N[C@@H](C)/C=C/C(=O)N[C@@H](CCCNC(=N)N)C(N)=O	> 100	> 100	> 100	> 100	> 100	> 100	> 100	> 100	> 100	> 100	52	Active	Active	–	–	–
CCCCCCCC(=O)N[C@H](/C=C/C(=O)N[C@@H](CCCCN)C(=O)N[C@H](/C=C/C(=O)N[C@@H](CCCCN)C(N)=O)Cc1ccc(O)cc1)Cc1ccc(O)cc1	50 (≈ 64.3 µM)	50 (≈ 64.3 µM)	12.5 (≈ 16.1 µM)	25 (≈ 32.1 µM)	50 (≈ 64.3 µM)	12.5 (≈ 16.1 µM)	50 (≈ 64.3 µM)	25 (≈ 32.1 µM)	25 (≈ 32.1 µM)	25 (≈ 32.1 µM)	54	Active	Active	–	–	–
CCCCCCCCCCCC(=O)N[C@@H](C)/C=C/C(=O)N[C@@H](CCCNC(=N)N)C(=O)N[C@@H](C)/C=C/C(=O)N[C@@H](CCCNC(=N)N)C(N)=O	3.12 (≈ 4.42 µM)	6.25 (≈ 8.85 µM)	3.12 (≈ 4.42 µM)	6.25 (≈ 8.85 µM)	6.25 (≈ 8.85 µM)	3.12 (≈ 4.42 µM)	3.12 (≈ 4.42 µM)	12.5 (≈ 17.7 µM)	12.5 (≈ 17.7 µM)	12.5 (≈ 17.7 µM)	22	Active	Active	–	–	–
CCCCCCCC(=O)N[C@H](/C=C/C(=O)N[C@@H](CCCCN)C(=O)N[C@H](/C=C/C(=O)N[C@@H](CCCCN)C(N)=O)Cc1ccccc1)Cc1ccccc1	3.12 (≈ 4.18 µM)	3.12 (≈ 4.18 µM)	3.12 (≈ 4.18 µM)	3.12 (≈ 4.18 µM)	3.12 (≈ 4.18 µM)	3.12 (≈ 4.18 µM)	3.12 (≈ 4.18 µM)	3.12 (≈ 4.18 µM)	1.56 (≈ 2.09 µM)	1.56 (≈ 2.09 µM)	16	Active	Active	Active	Active	–
CC(=O)N[C@H](/C=C/C(=O)N[C@@H](CCCCN)C(=O)N[C@H](/C=C/C(=O)N[C@@H](CCCCN)C(N)=O)Cc1ccccc1)Cc1ccccc1	> 100	> 100	> 100	> 100	> 100	> 100	> 100	> 100	> 100	> 100	–	Active	Active	–	–	Non-toxic
CCCCCCCCCCCC(=O)N[C@H](/C=C/C(=O)N[C@@H](CCCCN)C(=O)N[C@H](/C=C/C(=O)N[C@@H](CCCCN)C(N)=O)Cc1ccccc1)Cc1ccccc1	25 (≈ 31.2 µM)	25 (≈ 31.2 µM)	3.12 (≈ 3.89 µM)	6.25 (≈ 7.79 µM)	25 (≈ 31.2 µM)	6.25 (≈ 7.79 µM)	25 (≈ 31.2 µM)	6.25 (≈ 7.79 µM)	25 (≈ 31.2 µM)	25 (≈ 31.2 µM)	< 1.56	Active	Active	–	–	–
CCCCCCCCCCCC(=O)N[C@H](/C=C/C(=O)N[C@@H](CCCCN)C(=O)N[C@H](/C=C/C(=O)N[C@@H](CCCCN)C(N)=O)Cc1ccc(O)cc1)Cc1ccc(O)cc1	3.12 (≈ 3.74 µM)	3.12 (≈ 3.74 µM)	1.56 (≈ 1.87 µM)	3.12 (≈ 3.74 µM)	3.12 (≈ 3.74 µM)	3.12 (≈ 3.74 µM)	3.12 (≈ 3.74 µM)	6.25 (≈ 7.49 µM)	6.25 (≈ 7.49 µM)	6.25 (≈ 7.49 µM)	2.5	Active	Active	Active	Active	–

More lines, main results first:

MIC (Salmonella typhimurium) [µg/mL]	MIC (Staphylococcus aureus) [µg/mL]	MIC (Candida albicans [2]) [µg/mL]	MIC (Nakaseomyces glabratus) [µg/mL]	MIC (Klebsiella pneumoniae) [µg/mL]	MIC (Saccharomyces cerevisiae) [µg/mL]	MIC (Pseudomonas aeruginosa) [µg/mL]	MIC (Cryptococcus neoformans) [µg/mL]	MIC (Escherichia coli [3]) [µg/mL]	MIC (Escherichia coli [4]) [µg/mL]	SMILES	HD10 [1] [µg/mL]	Activity (Candida albicans [5])	Activity (Escherichia coli [6])	Activity (Escherichia coli [7])	Activity (Escherichia coli [8])	Activity [9]
> 100	> 100	> 100	50 (≈ 84.2 µM)	> 100	> 100	> 100	> 100	> 100	> 100	CCCCCCCC(=O)N[C@@H](C)/C=C/C(=O)N[C@@H](CCCCN)C(=O)N[C@@H](C)/C=C/C(=O)N[C@@H](CCCCN)C(N)=O	58	Active	Active	–	–	–
> 100	> 100	> 100	> 100	> 100	> 100	> 100	> 100	> 100	> 100	CCCCCCCC(=O)N[C@@H](CC(C)C)C(=O)N[C@@H](CCCCN)C(=O)N[C@H](C(=O)N[C@@H](CCCCN)C(N)=O)C(C)C (Octanoyl-LKVK-NH2)	–	Active	Active	–	–	Non-toxic
50 (≈ 75.3 µM)	50 (≈ 75.3 µM)	25 (≈ 37.7 µM)	50 (≈ 75.3 µM)	25 (≈ 37.7 µM)	50 (≈ 75.3 µM)	50 (≈ 75.3 µM)	6.25 (≈ 9.41 µM)	12.5 (≈ 18.8 µM)	–	CCCCCCCC(=O)N[C@H](/C=C/C(=O)N[C@@H](CCCCN)C(=O)N[C@H](/C=C/C(=O)N[C@@H](CCCCN)C(N)=O)C(C)C)CC(C)C	–	Active	Active	–	–	–
6.25 (≈ 9.62 µM)	6.25 (≈ 9.62 µM)	3.12 (≈ 4.8 µM)	6.25 (≈ 9.62 µM)	3.12 (≈ 4.8 µM)	3.12 (≈ 4.8 µM)	6.25 (≈ 9.62 µM)	6.25 (≈ 9.62 µM)	6.25 (≈ 9.62 µM)	6.25 (≈ 9.62 µM)	CCCCCCCCCCCC(=O)N[C@@H](C)/C=C/C(=O)N[C@@H](CCCCN)C(=O)N[C@@H](C)/C=C/C(=O)N[C@@H](CCCCN)C(N)=O	48	Active	Active	inactive	–	–
